From ChEMBL document CHEMBL4811273, “Discovery of a novel series of GPR119 agonists: Design, synthesis, and biological evaluation of N-(Piperidin-4-yl)-N-(trifluoromethyl)pyrimidin-4-amine derivatives” (Bioorg Med Chem, 2021)
Values after ≈ are worked out from the molar mass of the structure shown. Active and inactive are the calls of the source. The calls are words filed in the database; no cut-off is given here.

Legend:
[1] = target: T1, Glucose-dependent insulinotropic receptor (Homo sapiens, UniProt Q8TDV5); test: Agonist activity at human GPR119 expressed in CHO cells co-expressing cyclic AMP response element-luciferase reporter gene incubated for 2 hrs by steady-glo luciferase assay; type: functional, cell-based
T1 sequence (Q8TDV5 whole entry): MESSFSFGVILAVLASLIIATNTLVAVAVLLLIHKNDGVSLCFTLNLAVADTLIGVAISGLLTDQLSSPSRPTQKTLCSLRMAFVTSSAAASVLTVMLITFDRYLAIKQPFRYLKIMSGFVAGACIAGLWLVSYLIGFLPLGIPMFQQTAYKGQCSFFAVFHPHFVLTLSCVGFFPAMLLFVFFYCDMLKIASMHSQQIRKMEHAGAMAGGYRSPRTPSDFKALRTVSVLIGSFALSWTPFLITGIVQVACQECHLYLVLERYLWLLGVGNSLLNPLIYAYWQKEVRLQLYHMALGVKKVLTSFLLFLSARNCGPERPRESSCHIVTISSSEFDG
In short: (§1)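 CHO cells stably expressing human or rat GPR119 were seeded at 10,000 cells/well in MEMα with 10% FBS and Geneticin and grown overnight at 37 °C. After one wash, cells were exposed to compounds at various concentrations in MEMα/20 mM HEPES/0.1% BSA for 2 h. cAMP-driven luciferase was read with Steady-Glo and normalized to vehicle and reference wells. EC50 is the mean, n = 2.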

[2] = Partition coefficient, logD between 1-octanol and pH 7.4 aqueous buffer by chromatographic analysis; type: physicochemical; conditions: 1-octanol/pH 7.4 aqueous buffer
In short: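 LogD between 1-octanol and aqueous buffer at pH 7.4 was determined by a chromatographic procedure adapted from a published method.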

hERG (KCNH2) = hERG (KCNH2) (Homo sapiens, UniProt Q12809); test: Inhibition of human ERG expressed in CHO cells at 10 uM at holding potential of -80 mV by patch clamp method; type: cell-based; conditions: CHO cells expressing human ERG
hERG (KCNH2), sequence (Q12809 whole entry): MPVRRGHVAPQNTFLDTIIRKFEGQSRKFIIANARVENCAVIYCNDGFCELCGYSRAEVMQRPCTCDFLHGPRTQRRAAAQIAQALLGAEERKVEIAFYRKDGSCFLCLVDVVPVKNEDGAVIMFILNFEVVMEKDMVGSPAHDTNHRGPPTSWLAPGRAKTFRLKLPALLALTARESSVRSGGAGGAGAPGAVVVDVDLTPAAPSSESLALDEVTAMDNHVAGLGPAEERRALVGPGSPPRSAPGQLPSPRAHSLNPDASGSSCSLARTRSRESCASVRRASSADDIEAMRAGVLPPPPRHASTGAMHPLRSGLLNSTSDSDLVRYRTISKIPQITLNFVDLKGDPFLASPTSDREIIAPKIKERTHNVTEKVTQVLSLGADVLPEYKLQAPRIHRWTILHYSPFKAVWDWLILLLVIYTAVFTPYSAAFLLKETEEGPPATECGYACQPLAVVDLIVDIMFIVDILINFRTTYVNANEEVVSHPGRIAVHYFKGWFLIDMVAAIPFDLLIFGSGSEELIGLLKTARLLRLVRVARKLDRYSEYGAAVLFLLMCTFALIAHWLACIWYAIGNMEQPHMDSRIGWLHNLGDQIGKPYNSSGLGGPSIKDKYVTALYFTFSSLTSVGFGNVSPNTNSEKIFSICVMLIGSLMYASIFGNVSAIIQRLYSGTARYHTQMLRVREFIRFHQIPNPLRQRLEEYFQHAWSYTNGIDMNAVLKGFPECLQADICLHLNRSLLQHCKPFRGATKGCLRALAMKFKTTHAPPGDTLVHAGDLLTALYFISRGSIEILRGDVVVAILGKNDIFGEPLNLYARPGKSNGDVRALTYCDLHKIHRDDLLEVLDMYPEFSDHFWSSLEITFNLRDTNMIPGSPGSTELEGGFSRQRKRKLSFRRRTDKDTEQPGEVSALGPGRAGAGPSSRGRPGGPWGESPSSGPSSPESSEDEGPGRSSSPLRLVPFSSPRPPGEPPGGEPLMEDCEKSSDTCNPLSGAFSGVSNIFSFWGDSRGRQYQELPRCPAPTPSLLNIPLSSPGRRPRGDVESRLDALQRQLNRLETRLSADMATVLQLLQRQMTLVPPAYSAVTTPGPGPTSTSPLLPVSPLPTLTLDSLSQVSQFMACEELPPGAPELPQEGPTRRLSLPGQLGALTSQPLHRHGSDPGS

[3] = Aqueous solubility of the compound at pH 6.8 by HPLC analysis; type: physicochemical; conditions: buffer
In short: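 DMSO stock solutions were added in small volumes to aqueous buffer at pH 6.8 and incubated. Precipitate was removed by filtration, and the filtrate was quantified by HPLC.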

[4] = Hepatic clearance in human liver microsomes measured up to 30 mins by LC/MS/MS analysis; type: ADME, Microsome; conditions: read-out: CLH
In short: (§2)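 Human or rat liver microsomes (0.2 mg/mL protein) were incubated with 1 μM compound in 50 mM potassium phosphate, pH 7.4. The reaction was started with an NADPH-generating system and stopped with acetonitrile at 15 and 30 min. Parent compound was quantified by LC/MS/MS, and CLint (μL/min/mg) was taken from the slope of the concentration–time plot.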

[5] = Hepatic clearance in rat liver microsomes measured up to 30 mins by LC/MS/MS analysis; type: ADME, Microsome; conditions: read-out: CLH; in short: as §2
[6] = Intrinsic clearance in human liver microsomes; type: ADME, Microsome; conditions: read-out: CLH; in short: as §2
Rattus norvegicus [7] = test: Antidiabetic activity in orally dosed NSTZ1.5 rat assessed as reduction in insulin level administered 60 mins prior to glucose challenge and measured up to 60 mins by OGTT; type: functional, organism-based; conditions: dose 0.3-3 mg/kg
[8] = target: T2, Glucose-dependent insulinotropic receptor (Rattus norvegicus, UniProt Q7TQN8); test: Agonist activity at rat GPR119 in golden hamster HIT-T15 cells assessed as induction of glucose-induced insulin secretion after 2 hrs by A1phaLISA; type: functional, cell-based
T2 sequence (Q7TQN8 whole entry): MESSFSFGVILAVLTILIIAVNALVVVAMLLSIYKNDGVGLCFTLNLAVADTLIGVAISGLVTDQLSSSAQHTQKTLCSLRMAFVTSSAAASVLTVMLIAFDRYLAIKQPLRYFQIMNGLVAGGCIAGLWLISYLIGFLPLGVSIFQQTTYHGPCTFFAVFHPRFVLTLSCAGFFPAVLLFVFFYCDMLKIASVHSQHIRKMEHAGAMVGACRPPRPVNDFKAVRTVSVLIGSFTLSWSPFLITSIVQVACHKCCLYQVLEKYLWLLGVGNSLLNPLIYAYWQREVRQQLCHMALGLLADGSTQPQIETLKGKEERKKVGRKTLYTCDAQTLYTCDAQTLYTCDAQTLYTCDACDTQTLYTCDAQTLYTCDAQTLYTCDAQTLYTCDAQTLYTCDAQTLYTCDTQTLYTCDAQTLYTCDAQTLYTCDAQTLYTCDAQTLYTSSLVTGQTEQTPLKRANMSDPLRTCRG
In short: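 Hamster HIT-T15 beta cells were seeded at 5 × 10^4 cells/well and pre-incubated 2 h in KRBH with 0.2% BSA. They were then incubated 2 h at 37 °C with compound in KRBH containing 0.2% fatty-acid-free BSA and 10 mmol/L glucose. Secreted insulin was quantified by AlphaLISA. EC50 from n = 2.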

[9] = Clearance in rat at 0.1 mg/kg, iv administered as cassette dose by LC/MS/MS analysis; type: ADME, organism-based; conditions: in vivo
In short: (§3)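 Intravenous cassette dosing at 0.1 mg/kg in rats (the methods text says non-fasted mice). Plasma was obtained from blood samples, deproteinized, centrifuged, and analysed by LC/MS/MS.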

[10] = AUC in […] at 1 mg/kg, po administered as cassette dose by LC/MS/MS analysis; type: ADME, organism-based, Rattus norvegicus; design: dose 1 mg/kg; conditions: in vivo
[11] = Mean residence time in rat at 1 mg/kg, po administered as cassette dose by LC/MS/MS analysis; type: ADME, organism-based; conditions: in vivo
In short: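 Rat cassette PK. Oral dose 1 mg/kg in 0.5% methylcellulose aqueous solution. The methods text says non-fasted mice. Blood was collected after dosing, and plasma was deproteinized and centrifuged. Compound in the supernatant was measured by LC/MS/MS.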

[12] = target: T2, Glucose-dependent insulinotropic receptor; test: Agonist activity at rat GPR119 expressed in CHO cells co-expressing cyclic AMP response element-luciferase reporter gene incubated for 2 hrs by steady-glo luciferase assay; type: functional, cell-based; in short: as §1
Rattus norvegicus [13] = test: Antidiabetic activity in NSTZ1.5 rat assessed as reduction in plasma glucose level at 0.3 to 3 mg/kg, po administered 60 mins prior to glucose challenge and measured up to 60 mins by OGTT; type: functional, organism-based; conditions: dose 0.3-3 mg/kg
[14] = Oral bioavailability in […] at 1 mg/kg administered as cassette dose by LC/MS/MS analysis; type: ADME, organism-based, Rattus norvegicus; conditions: in vivo
[15] = target: T2, Glucose-dependent insulinotropic receptor; test: Agonist activity at rat GPR119 in GLUTag cells assessed as induction of GLP-1 secretion after 2 hrs by ELISA; type: functional, cell-based
In short: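 Murine GLUTag L cells were seeded at 1 × 10^4 cells/well on poly-L-lysine and moved overnight to low-glucose DMEM. After a Hank's wash, cells were incubated 2 h at 37 °C with compound in KRBH containing 0.2% fatty-acid-free BSA and 10 mmol/L glucose. Active GLP-1 in the supernatant was measured by ELISA. EC50 from n = 2.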

[16] = Volume of distribution at steady state in rat at 0.1 mg/kg, iv administered as cassette dose by LC/MS/MS analysis; type: ADME, organism-based; conditions: in vivo; in short: as §3

CC(C)(C)OC(=O)N1CCC(N(c2cc(N3CCc4cc(S(C)(=O)=O)ccc43)ncn2)C(F)(F)F)CC1
EC50 [1]: 0.0025 µM | logD [2]: 4.1 | inhibition at 10 µM (hERG (KCNH2)): 13%

CC(C)(C)OC(=O)N1CCC(Nc2cc(N3CCc4cc(S(C)(=O)=O)ccc43)ncn2)CC1
EC50 [1]: 0.3 µM | logD [2]: 2.7 | inhibition at 10 µM (hERG (KCNH2)): 80%

CC(C)(C)OC(=O)N1CCC(N(c2cc(NC3CCN(S(C)(=O)=O)CC3)ncn2)C(F)(F)F)CC1
EC50 [1]: 0.043 µM

CC(C)(C)OC(=O)N1CCC(N(c2cc(O[C@H]3CC[C@H](S(C)(=O)=O)CC3)ncn2)C(F)(F)F)CC1
EC50 [1]: 0.27 µM

CC(C)(C)OC(=O)N1CCC(N(c2cc(OC3CN(S(C)(=O)=O)C3)ncn2)C(F)(F)F)CC1
EC50 [1]: 7.1 µM

CC(C)(C)OC(=O)N1CCC(N(c2cc(OC3CCN(S(C)(=O)=O)CC3)ncn2)C(F)(F)F)CC1
EC50 [1]: 0.0036 µM

CN(c1cc(N2CCc3cc(S(C)(=O)=O)ccc32)ncn1)C1CCN(C(=O)OC(C)(C)C)CC1
EC50 [1]: 0.021 µM | logD [2]: 3.2 | inhibition at 10 µM (hERG (KCNH2)): 85%

CC(C)c1noc(N2CCC(N(c3cc(OC4CCN(S(C)(=O)=O)CC4)ncn3)C(F)(F)F)CC2)n1
EC50 [1]: 0.0027 µM | solubility [3]: 0.029 mg/mL (≈ 54.4 µM) | microsomal CLint [4]: 108 µL/min/mg | microsomal CLint [5]: 36 µL/min/mg

CN(c1cc(N(C2CCN(C(=O)OC(C)(C)C)CC2)C(F)(F)F)ncn1)C1CCN(S(C)(=O)=O)CC1
EC50 [1]: > 10 µM

CC(C)(C)OC(=O)N1CCC(N(CC2CC2)c2cc(N3CCc4cc(S(C)(=O)=O)ccc43)ncn2)CC1
EC50 [1]: 0.051 µM | logD [2]: 4.1 | inhibition at 10 µM (hERG (KCNH2)): 100%

CC(C)(C)OC(=O)N1CCC(N(c2cc(OCC3CN(S(C)(=O)=O)C3)ncn2)C(F)(F)F)CC1
EC50 [1]: 0.96 µM

CCN(c1cc(N2CCc3cc(S(C)(=O)=O)ccc32)ncn1)C1CCN(C(=O)OC(C)(C)C)CC1
EC50 [1]: 0.014 µM | logD [2]: 3.5 | inhibition at 10 µM (hERG (KCNH2)): 116%

CC(C)(F)c1noc(N2CCC(N(c3cc(OC4CCN(S(C)(=O)=O)CC4)ncn3)C(F)(F)F)CC2)n1
EC50 [1]: 0.0046 µM | solubility [3]: 0.021 mg/mL (≈ 38.1 µM) | microsomal CLint [6]: 27 µL/min/mg | Activity (Rattus norvegicus [7]): Dose-Dependent Effect | EC50 [8]: 0.0048 µM | clearance [9]: 0.373 L/h/kg | AUC [10]: 1.54 µg·h/mL | MRT [11]: 4.05 h | EC50 [12]: 0.024 µM | inhibition at 10 µM (hERG (KCNH2)): 19% | Activity (Rattus norvegicus [13]): Active | bioavailability [14]: 57% | microsomal CLint [4]: 27 µL/min/mg | EC50 [15]: 0.0038 µM | Vdss [16]: 1.27 L/kg | microsomal CLint [5]: < 1 µL/min/mg

CC(C)c1noc(N2CCC(Oc3cc(N4CCc5cc(N6CCC[C@H](O)C6=O)ccc54)ncn3)CC2)n1
microsomal CLint [6]: 10 µL/min/mg

CC(C)c1noc(N2CCC(N(c3cc(N4CCc5cc(S(C)(=O)=O)ccc54)ncn3)C(F)(F)F)CC2)n1
EC50 [1]: 0.0029 µM | solubility [3]: < 0.00022 mg/mL | logD [2]: 3.79

CS(=O)(=O)N1CCC(Oc2cc(N(C3CCN(c4nc(C5CC5)no4)CC3)C(F)(F)F)ncn2)CC1
EC50 [1]: 0.0054 µM | solubility [3]: 0.015 mg/mL (≈ 28.2 µM) | microsomal CLint [4]: 31 µL/min/mg | microsomal CLint [5]: 13 µL/min/mg

COCCN(c1cc(N2CCc3cc(S(C)(=O)=O)ccc32)ncn1)C1CCN(C(=O)OC(C)(C)C)CC1
EC50 [1]: 0.029 µM | logD [2]: 3.4 | inhibition at 10 µM (hERG (KCNH2)): 120%

CCCN(c1cc(N2CCc3cc(S(C)(=O)=O)ccc32)ncn1)C1CCN(C(=O)OC(C)(C)C)CC1
EC50 [1]: 0.018 µM | logD [2]: 4 | inhibition at 10 µM (hERG (KCNH2)): 94%
